{
  "source": "ChEMBL document CHEMBL3244429",
  "about": "“Antischistosomal effects of 5-(2,4,5-trichlorophenyl)hydantoin and related compounds” (J Med Chem, 1977)",
  "type_in_all_cases": "functional",
  "key": {"Schistosoma mansoni [1]": {"tested_on": "Schistosoma mansoni", "assay": "Antischistosomal activity against Schistosoma mansoni Puerto Rican infected mouse assessed as infected mouse at 146 mg/kg/day, through diet for 14 days", "in_short": "(§1)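 Mice carrying a Puerto Rican strain of S. mansoni received drug mixed into a powdered diet for 14 days, with dose expressed as mg/kg per day. The read-out was the reduction in live schistosomes in the infected mice.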"}, "Schistosoma mansoni [2]": {"tested_on": "Schistosoma mansoni", "assay": "Antischistosomal activity against Schistosoma mansoni Puerto Rican infected mouse assessed as reduction in live schistosomes at 146 mg/kg/day, through diet for 14 days", "details": "336 h", "in_short": "as §1"}, "Schistosoma mansoni [3]": {"tested_on": "Schistosoma mansoni", "assay": "Antischistosomal activity against Schistosoma mansoni Puerto Rican infected mouse assessed as reduction in live schistosomes at 301 mg/kg/day, through diet for 14 days", "details": "336 h", "in_short": "as §1"}, "Schistosoma mansoni [4]": {"tested_on": "Schistosoma mansoni", "assay": "Antischistosomal activity against Schistosoma mansoni Puerto Rican infected mouse assessed as infected mouse at 301 mg/kg/day, through diet for 14 days", "in_short": "as §1"}, "Schistosoma mansoni [5]": {"tested_on": "Schistosoma mansoni", "assay": "Antischistosomal activity against Schistosoma mansoni Puerto Rican infected mouse assessed as reduction in live schistosomes at 288 mg/kg/day, through diet for 14 days", "details": "336 h", "in_short": "as §1"}, "Schistosoma mansoni [6]": {"tested_on": "Schistosoma mansoni", "assay": "Antischistosomal activity against Schistosoma mansoni Puerto Rican infected mouse assessed as infected mouse at 288 mg/kg/day, through diet for 14 days", "in_short": "as §1"}, "Schistosoma mansoni [7]": {"tested_on": "Schistosoma mansoni", "assay": "Antischistosomal activity against Schistosoma mansoni Puerto Rican infected mouse assessed as infected mouse at 269 mg/kg/day, through diet for 14 days", "in_short": "as §1"}, "Schistosoma mansoni [8]": {"tested_on": "Schistosoma mansoni", "assay": "Antischistosomal activity against Schistosoma mansoni Puerto Rican infected mouse assessed as infected mouse at 200 mg/kg/day, through gavage for 5 days"}, "Schistosoma mansoni [9]": {"tested_on": "Schistosoma mansoni", "assay": "Antischistosomal activity against Schistosoma mansoni Puerto Rican infected mouse assessed as infected mouse at 100 mg/kg/day, through gavage for 10 days"}, "Schistosoma mansoni [10]": {"tested_on": "Schistosoma mansoni", "assay": "Antischistosomal activity against Schistosoma mansoni Puerto Rican infected mouse assessed as reduction in live schistosomes at 269 mg/kg/day, through diet for 14 days", "details": "336 h", "in_short": "as §1"}, "Schistosoma mansoni [11]": {"tested_on": "Schistosoma mansoni", "assay": "Antischistosomal activity against Schistosoma mansoni Puerto Rican infected mouse assessed as reduction in live schistosomes at 200 mg/kg/day, through gavage for 5 days", "details": "po, 120 h"}, "Schistosoma mansoni [12]": {"tested_on": "Schistosoma mansoni", "assay": "Antischistosomal activity against Schistosoma mansoni Puerto Rican infected mouse assessed as reduction in live schistosomes at 100 mg/kg/day, through gavage for 10 days", "details": "po, 240 h"}, "Schistosoma mansoni [13]": {"tested_on": "Schistosoma mansoni", "assay": "Antischistosomal activity against Schistosoma mansoni Puerto Rican infected mouse assessed as reduction in live schistosomes at 314 mg/kg/day, through diet for 14 days", "details": "336 h", "in_short": "as §1"}, "Schistosoma mansoni [14]": {"tested_on": "Schistosoma mansoni", "assay": "Antischistosomal activity against Schistosoma mansoni Puerto Rican infected mouse assessed as infected mouse at 314 mg/kg/day, through diet for 14 days", "in_short": "as §1"}, "Schistosoma mansoni [15]": {"tested_on": "Schistosoma mansoni", "assay": "Antischistosomal activity against Schistosoma mansoni Puerto Rican infected mouse assessed as infected mouse at 396 mg/kg/day, through diet for 14 days", "in_short": "as §1"}, "Schistosoma mansoni [16]": {"tested_on": "Schistosoma mansoni", "assay": "Antischistosomal activity against Schistosoma mansoni Puerto Rican infected mouse assessed as reduction in live schistosomes at 396 mg/kg/day, through diet for 14 days", "details": "336 h", "in_short": "as §1"}, "Schistosoma mansoni [17]": {"tested_on": "Schistosoma mansoni", "assay": "Antischistosomal activity against Schistosoma mansoni Puerto Rican infected mouse assessed as reduction in live schistosomes at 297 mg/kg/day, through diet for 14 days", "details": "336 h", "in_short": "as §1"}, "Schistosoma mansoni [18]": {"tested_on": "Schistosoma mansoni", "assay": "Antischistosomal activity against Schistosoma mansoni Puerto Rican infected mouse assessed as infected mouse at 297 mg/kg/day, through diet for 14 days", "in_short": "as §1"}, "Schistosoma mansoni [19]": {"tested_on": "Schistosoma mansoni", "assay": "Antischistosomal activity against Schistosoma mansoni Puerto Rican infected mouse assessed as infected mouse at 265 mg/kg/day, through diet for 14 days", "in_short": "as §1"}, "Schistosoma mansoni [20]": {"tested_on": "Schistosoma mansoni", "assay": "Antischistosomal activity against Schistosoma mansoni Puerto Rican infected mouse assessed as reduction in live schistosomes at 265 mg/kg/day, through diet for 14 days", "details": "336 h", "in_short": "as §1"}, "Schistosoma mansoni [21]": {"tested_on": "Schistosoma mansoni", "assay": "Antischistosomal activity against Schistosoma mansoni Puerto Rican infected mouse assessed as reduction in live schistosomes at 249 mg/kg/day, through diet for 14 days", "details": "336 h", "in_short": "as §1"}, "Schistosoma mansoni [22]": {"tested_on": "Schistosoma mansoni", "assay": "Antischistosomal activity against Schistosoma mansoni Puerto Rican infected mouse assessed as infected mouse at 249 mg/kg/day, through diet for 14 days", "in_short": "as §1"}, "Schistosoma mansoni [23]": {"tested_on": "Schistosoma mansoni", "assay": "Antischistosomal activity against Schistosoma mansoni Puerto Rican infected mouse assessed as infected mouse at 347 mg/kg/day, through diet for 14 days", "in_short": "as §1"}, "Schistosoma mansoni [24]": {"tested_on": "Schistosoma mansoni", "assay": "Antischistosomal activity against Schistosoma mansoni Puerto Rican infected mouse assessed as reduction in live schistosomes at 347 mg/kg/day, through diet for 14 days", "details": "336 h", "in_short": "as §1"}, "Schistosoma mansoni [25]": {"tested_on": "Schistosoma mansoni", "assay": "Antischistosomal activity against Schistosoma mansoni Puerto Rican infected mouse assessed as reduction in live schistosomes at 298 mg/kg/day, through diet for 14 days", "details": "336 h", "in_short": "as §1"}, "Schistosoma mansoni [26]": {"tested_on": "Schistosoma mansoni", "assay": "Antischistosomal activity against Schistosoma mansoni Puerto Rican infected mouse assessed as infected mouse at 298 mg/kg/day, through diet for 14 days", "in_short": "as §1"}},
  "data": [
    {"smiles": "O=C1NC(c2cc(Cl)c(Cl)cc2Cl)C(=O)N1CO", "note": "(stereo unspecified)", "values": [
      {"measurement": "Activity", "setting": "Schistosoma mansoni [1]", "result": 100, "unit": "%"},
      {"measurement": "inhibition in vivo at 146 mg/kg/day", "setting": "Schistosoma mansoni [2]", "result": 0, "unit": "%"}
    ]},
    {"smiles": "CC1(c2ccc(Cl)cc2Cl)NC(=O)NC1=O", "note": "(stereo unspecified)", "values": [
      {"measurement": "inhibition in vivo at 301 mg/kg/day", "setting": "Schistosoma mansoni [3]", "result": 8, "unit": "%"},
      {"measurement": "Activity", "setting": "Schistosoma mansoni [4]", "result": 100, "unit": "%"}
    ]},
    {"smiles": "C[N+](C)(C)CCCN1C(=O)NC(c2cc(Cl)c(Cl)cc2Cl)C1=O.[I-]", "note": "(stereo unspecified)", "values": [
      {"measurement": "inhibition in vivo at 288 mg/kg/day", "setting": "Schistosoma mansoni [5]", "result": 13, "unit": "%"},
      {"measurement": "Activity", "setting": "Schistosoma mansoni [6]", "result": 100, "unit": "%"}
    ]},
    {"smiles": "O=C1[N-]C(=O)C(c2cc(Cl)c(Cl)cc2Cl)N1.[Na+]", "note": "(stereo unspecified)", "values": [
      {"measurement": "Activity", "setting": "Schistosoma mansoni [7]", "result": 100, "unit": "%"},
      {"measurement": "Activity", "setting": "Schistosoma mansoni [8]", "result": 100, "unit": "%"},
      {"measurement": "Activity", "setting": "Schistosoma mansoni [9]", "result": 100, "unit": "%"},
      {"measurement": "inhibition in vivo at 269 mg/kg/day", "setting": "Schistosoma mansoni [10]", "result": 65, "unit": "%"},
      {"measurement": "inhibition in vivo at 200 mg/kg/day", "setting": "Schistosoma mansoni [11]", "result": 86, "unit": "%"},
      {"measurement": "inhibition in vivo at 100 mg/kg/day", "setting": "Schistosoma mansoni [12]", "result": 76, "unit": "%"}
    ]},
    {"smiles": "CC1(c2ccc([N+](=O)[O-])cc2)NC(=O)NC1=O", "note": "(stereo unspecified)", "values": [
      {"measurement": "inhibition in vivo at 314 mg/kg/day", "setting": "Schistosoma mansoni [13]", "result": 0, "unit": "%"},
      {"measurement": "Activity", "setting": "Schistosoma mansoni [14]", "result": 100, "unit": "%"}
    ]},
    {"smiles": "CN1C(=O)NC(=O)C1c1cc(Cl)c(Cl)cc1Cl", "note": "(stereo unspecified)", "values": [
      {"measurement": "Activity", "setting": "Schistosoma mansoni [15]", "result": 83, "unit": "%"},
      {"measurement": "inhibition in vivo at 396 mg/kg/day", "setting": "Schistosoma mansoni [16]", "result": 71, "unit": "%"}
    ]},
    {"smiles": "CC1(c2cc(Cl)c(Cl)cc2Cl)NC(=O)NC1=O", "note": "(stereo unspecified)", "values": [
      {"measurement": "inhibition in vivo at 297 mg/kg/day", "setting": "Schistosoma mansoni [17]", "result": 90, "unit": "%"},
      {"measurement": "Activity", "setting": "Schistosoma mansoni [18]", "result": 66, "unit": "%"}
    ]},
    {"smiles": "CN1C(=O)NC(c2cc(Cl)c(Cl)cc2Cl)C1=O", "note": "(stereo unspecified)", "values": [
      {"measurement": "Activity", "setting": "Schistosoma mansoni [19]", "result": 33, "unit": "%"},
      {"measurement": "inhibition in vivo at 265 mg/kg/day", "setting": "Schistosoma mansoni [20]", "result": 83, "unit": "%"}
    ]},
    {"smiles": "O=C1NCCN1c1ncc([N+](=O)[O-])s1", "note": "[NIRIDAZOLE]", "values": [
      {"measurement": "inhibition in vivo at 249 mg/kg/day", "setting": "Schistosoma mansoni [21]", "result": 99, "unit": "%"},
      {"measurement": "Activity", "setting": "Schistosoma mansoni [22]", "result": 17, "unit": "%"}
    ]},
    {"smiles": "O=C1NC(=O)C(c2c(Cl)cccc2Cl)N1", "note": "(stereo unspecified)", "values": [
      {"measurement": "Activity", "setting": "Schistosoma mansoni [23]", "result": 100, "unit": "%"},
      {"measurement": "inhibition in vivo at 347 mg/kg/day", "setting": "Schistosoma mansoni [24]", "result": 2, "unit": "%"}
    ]},
    {"smiles": "CC1(c2cccc([N+](=O)[O-])c2)NC(=O)NC1=O", "note": "(stereo unspecified)", "values": [
      {"measurement": "inhibition in vivo at 298 mg/kg/day", "setting": "Schistosoma mansoni [25]", "result": 0, "unit": "%"},
      {"measurement": "Activity", "setting": "Schistosoma mansoni [26]", "result": 100, "unit": "%"}
    ]}
  ]
}
